Experiments:
Canis familiaris [1] = assay: Percent inhibition of the pressor responses to 0.75 ug/kg iv norepinephrine in pentobarbital-anesthetized dogs for a dose of 1 mg/kg; type: functional; details: Canis lupus familiaris
Method in brief: (§1)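 Pentobarbital-anesthetized dogs (35 mg/kg iv) with femoral arterial pressure recording. Epinephrine (1 μg/kg), norepinephrine (0.75 μg/kg) and phenylephrine (7.5 μg/kg) iv challenges were given about every 10 min before and after rising iv test doses, which were spaced 90 min apart. Value is % inhibition of the pressor response.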

Canis familiaris [2] = assay: Change in mean arterial pressure in anesthetized dogs for a dose of 3.16 mg/kg; type: functional, Canis lupus familiaris, Artery
Method in brief: (§2)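 Dogs anesthetized with sodium pentobarbital (35 mg/kg iv), femoral artery cannulated for pressure, ECG-triggered heart rate, femoral vein for dosing. Rising iv doses were given 90 min apart, and each dose is the full dose, not cumulative. Value is the maximal mean arterial pressure change 10–15 min after each dose, two dogs per compound, ±3 mmHg. Saline served as control.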

Canis familiaris [3] = assay: Percent inhibition of the pressor responses to 0.75 ug/kg iv norepinephrine in pentobarbital-anesthetized dogs for a dose of 3.16 mg/kg; type: functional; details: Canis lupus familiaris; method in brief: as §1
Rattus norvegicus [4] = assay: The antihypertensive activity as percentage fall in systolic blood pressure in spontaneously hypertensive rats after a period of 1 hr for a dose of 25 mg/kg po; type: functional, Artery
Method in brief: (§3)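 Male Okamoto-Aoki SHR, trained, in groups of four matched for mean systolic pressure; one group per run received water vehicle. Oral dosing in water (0.1 mL per 10 g) on two consecutive mornings. After the day-2 dose, rats were restrained at 30.0 ± 1.0 °C. Systolic pressure was read by tail cuff (inflated to 300 mmHg, first pulse) at 1–4 h. % fall is versus the untreated control group, by 1-tail t test (p ≤ 0.05).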

Rattus norvegicus [5] = assay: The antihypertensive activity as percentage fall in systolic blood pressure in spontaneously hypertensive rats after a period of 3 hr for a dose of 25 mg/kg po; type: functional, Artery; method in brief: as §3
Canis familiaris [6] = assay: Change in mean arterial pressure in anesthetized dogs for a dose of 10 mg/kg; type: functional, Canis lupus familiaris, Artery; method in brief: as §2
Canis familiaris [7] = assay: Percent inhibition of the pressor responses to 1 ug/kg iv Epinephrine in pentobarbital-anesthetized dogs for a dose of 0.1 mg/kg; type: functional; details: Canis lupus familiaris
Method in brief: (§4)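 Dogs anesthetized with sodium pentobarbital 35 mg/kg iv; femoral artery cannulated for blood pressure, femoral vein for dosing. Epinephrine 1 μg/kg iv given at about 10-min intervals before and after increasing test doses. Test doses given iv at 90-min intervals. Result is per cent inhibition of the pressor response.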

Canis familiaris [8] = assay: Percent inhibition of the pressor responses to 1 ug/kg iv Epinephrine in pentobarbital-anesthetized dogs for a dose of 10 mg/kg; type: functional; details: Canis lupus familiaris; method in brief: as §4
Rattus norvegicus [9] = assay: The antihypertensive activity as percentage fall in systolic blood pressure in spontaneously hypertensive rats after a period of 3 hr for a dose of 50 mg/kg po

| SMILES | inhibition in vivo at 1 mg/kg (Canis familiaris [1]) [%] | MAP (Canis familiaris [2]) [mmHg] | inhibition in vivo at 3.16 mg/kg (Canis familiaris [3]) [%] | Decrease in blood pressure (Rattus norvegicus [4]) [%] | Decrease in blood pressure (Rattus norvegicus [5]) [%] | MAP (Canis familiaris [6]) [mmHg] | inhibition in vivo at 0.1 mg/kg (Canis familiaris [7]) [%] | inhibition in vivo at 10 mg/kg (Canis familiaris [8]) [%] | Decrease in blood pressure (Rattus norvegicus [9]) [%] |
| --- | --- | --- | --- | --- | --- | --- | --- | --- | --- |
| CN1CC2(CCN(CC(O)C3COc4ccccc4O3)CC2)OC1=O (centres undefined) | 60 | -18 | 69 | 27 | 15 | – | – | – | – |
| O=C1NCC2(CCN(CCc3c[nH]c4ccccc34)CC2)O1 | – | – | – | – | – | -6 | > 100 | 97 | 8 |

— ChEMBL document CHEMBL1121744, “Synthesis and antihypertensive activity of a series of 8-substituted 1-oxa-3,8-diazaspiro[4.5]decan-2-ones” (J Med Chem, 1981)
